Assay results as given in ChEMBL document CHEMBL1154191, “Evaluation of spirocyclic 3-(3-fluoropropyl)-2-benzofurans as sigma1 receptor ligands for neuroimaging with positron emission tomography” (J Med Chem, 2009).

Experiments:
Format in all cases: ADME, organism-based
[1] = Biodistribution in CD1 mouse urine assessed as per gram of wet bladder at 400 to 600 kBq, iv after 5 mins post-injection by gamma counting; conditions: in vivo
In short: (§1)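 Female CD-1 mice (~8-12 weeks, 20-28 g), habituated ≥48 h and fasted 24 h with water available. The [18F] tracer (>150 GBq/μmol at end of synthesis) was given in 200 μL saline into the tail vein of conscious animals. At each time point, n=4-5, mice were anaesthetised, blood and urine sampled, then killed by cervical dislocation. Organs were weighed and γ-counted, and values calculated as % ID/g wet tissue.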

Blood = test: Biodistribution in CD1 mouse blood assessed per gram of wet tissue at 400 to 600 kBq, iv after 30 mins post-injection by gamma counting; conditions: in vivo, 0.5 h
In short: (§2)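 Female CD-1 mice (~8-12 weeks, 20-28 g) were fasted 24 h with free water. Conscious mice got 400-600 kBq [¹⁸F] tracer in saline by tail vein. At 5, 30, 60 or 120 min (n=4-5 per time) they were anesthetized, blood and urine sampled, then killed by cervical dislocation. Organs were weighed and γ-counted, giving % ID/g wet tissue.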

Kidney = test: Biodistribution in CD1 mouse kidney assessed per gram of wet tissue at 400 to 600 kBq, iv after 30 mins post-injection by gamma counting; conditions: in vivo, 0.5 h; in short: as §2
Pancreas = test: Biodistribution in CD1 mouse pancreas assessed per gram of wet tissue at 400 to 600 kBq, iv after 30 mins post-injection by gamma counting; conditions: in vivo, 0.5 h; in short: as §1
[2] = Metabolic stability in CD1 mouse urine assessed as formation of hydrophilic and lipophilioc radiometabolite at 200 to 300 MBq, iv after 45 mins post-injection by radio-HPLC and radio-TLC; conditions: in vivo, 0.75 h

[18F]CCCC1OC2(CCN(Cc3ccccc3)CC2)c2ccccc21 (stereo not given)
Drug uptake [1]: 2.89 %ID
Drug uptake (Blood): 0.56 %ID
Drug uptake (Kidney): 7.49 %ID
Drug uptake (Pancreas): 12.8 %ID
Activity [2]: 98%
